Results published in paper PMC3983674 (Journal of immunology (Baltimore, Md. : 1950), 2014).
Ends that are not written are not given here.

Tests used:
[1] = Cytosolic peptide stability assay; details: for half-life: human, s9; for A02-SL9 epitope half-life reduced by (fold vs control): average of 4 experiments, Fig 3B
[2] = test system: purified mouse or human 20S proteasomes; details: ref [30]–[32]; cited from earlier work
PBMC cytosolic extracts = test: HIV epitope processing assay; format: biochemical, human
[3] = test system: caspase-like activity of proteasomes; test: Proteasome caspase-like activity in live PBMC; format: cell-based, human; details: PI pretreatment 30 min 37°C, Fig 1C
[4] = test system: HLA-matched B cells infected with VSVg-pseudotyped HIV; format: cell-based, human
[5] = test system: chymotryptic activity of proteasomes; test: Proteasome chymotryptic activity in live PBMC; format: cell-based, human; details: PI pretreatment 30 min 37°C, increasing concentrations, Fig 1C
In short: (§1)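 Fresh PBMC were isolated from HIV-negative donor buffy coats by Ficoll-Hypaque and pretreated for 30 min at 37°C with increasing concentrations of test compound (DMSO solutions). Digitonin (0.0025% final) was added, then Suc-LLVY-Amc (chymotryptic) or BocLRR-Amc (tryptic), each at 50 µmol/L. Fluorescence was read every 5 min at 37°C. Maximum slope, minus no-cell background, was expressed as % of the DMSO control. MG-132 (10 µmol/L) was used as the specificity control. Data are from 6–8 donors.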

aminopeptidase = test: Aminopeptidase activity in live PBMC; format: cell-based, human; details: for Effect on aminopeptidase activities: live PBMC, increasing concentrations, Fig 1C
[6] = test system: tryptic activity of proteasomes; test: Proteasome tryptic activity in live PBMC; format: cell-based, human; details: increasing concentrations, Fig 1C
In short: as §1

in vitro = details: human, s9
[7] = test system: proteasomal and aminopeptidase activities; test: Proteasomal and aminopeptidase activities in PBMC; format: cell-based, human; details: unpublished data

CC[C@H](C)[C@H](NC(=O)[C@@H](NC(=O)[C@H](CCC(=O)O)NC(=O)[C@@H]1CCCN1C(=O)[C@H](CO)NC(=O)[C@H](Cc1ccccc1)NC(=O)[C@H](C)NC(=O)[C@@H](N)CCCCN)C(C)C)C(=O)N1CCC[C@H]1C(=O)N[C@@H](CCSC)C(=O)N[C@@H](Cc1ccccc1)C(=O)O [KF11]
half-life [1]: 25.7 min

CC(C)(C)NC(=O)[C@@H]1C[C@@H]2CCCC[C@@H]2CN1C[C@@H](O)[C@H](Cc1ccccc1)NC(=O)[C@H](CC(N)=O)NC(=O)c1ccc2ccccc2n1 [Saquinavir]
Activity of purified mouse or human 20S proteasomes and proteasome activity in immortalized cells [2]: inhibit | 2-ISW9 ([…]) precursor production vs control or Kaletra treatment (PBMC cytosolic extracts; 3ISW9 degradation, 10 µM): at least twice less

CC(C)c1nc(CN(C)C(=O)N[C@H](C(=O)N[C@@H](Cc2ccccc2)C[C@H](O)[C@H](Cc2ccccc2)NC(=O)OCc2cncs2)C(C)C)cs1 [Ritonavir]
Cytosolic stability of optimal epitopes derived from CMV, HCV, Influenza or EBV ([1]; several peptides, unpublished data): increasing | Effect on proteasomal caspase-like activity [3]: did not enhance | Kinetics of killing and maximum lysis by B57-ISW9 CTL [4]: enhanced | Kinetics of killing and maximum lysis by B57-KF11 CTL [4]: slower and the maximum lysis reduced | Activity of purified mouse or human 20S proteasomes and proteasome activity in immortalized cells [2]: inhibit | ISW9 as % of total peptides (PBMC cytosolic extracts; 3ISW9 degradation, 10 µM PI, 60 min, 3% in control): 14% | Production of A25-QW11 epitope from 3ISW9 (PBMC cytosolic extracts; supplemental figure 3): reduced | Production of B15-HL9 epitope from 3ISW9 (PBMC cytosolic extracts; supplemental figure 3): reduced

Cc1c(O)cccc1C(=O)N[C@@H](CSc1ccccc1)[C@H](O)CN1C[C@H]2CCCC[C@H]2C[C@H]1C(=O)NC(C)(C)C [Nelfinavir]
A02-SL9 epitope half-life reduced by (fold vs control) ([1]; […]): 1.25 fold | Effect on proteasomal caspase-like activity [3]: not affected | Effect on killing of HIV-infected cells by B57-ISW9 CTL [4]: had no effect | Killing of HIV-infected cells by A11-ATK9 CTL, reduced by (fold vs DMSO) [4]: 4.8 fold | Killing of HIV-infected cells by B57-ISW9 CTL, inhibited (fold vs DMSO) [4]: 1.2 fold | Killing of HIV-infected cells by B57-KF11 CTL, reduced by (fold vs DMSO) [4]: 2.44 fold | Lysis of HIV-infected cells by B57-TW10 CTL, decreased (fold vs DMSO) [4]: 1.46 fold | Activity of purified mouse or human 20S proteasomes and proteasome activity in immortalized cells [2]: inhibit

COC(=O)N[C@H](C(=O)N[C@@H](Cc1ccccc1)[C@@H](O)CN(Cc1ccc(-c2ccccn2)cc1)NC(=O)[C@@H](NC(=O)OC)C(C)(C)C)C(C)(C)C [Atazanavir]
Effect on chymotryptic activity of proteasome [5]: did not change | A02-SL9 epitope half-life reduced by (fold vs control) ([1]; PBMC extracts pretreated with 2 µM or 5 µM PI): 1.33 fold | Effect on aminopeptidase activities (aminopeptidase): no change | Effect on proteasome tryptic activity [6]: not affected

CC[C@H](C)[C@H](NC(=O)[C@H](C)N)C(=O)N[C@@H](Cc1ccccc1)C(=O)N[C@@H](CCC(N)=O)C(=O)N[C@@H](CO)C(=O)N[C@@H](CO)C(=O)N[C@@H](CCSC)C(=O)N[C@H](C(=O)N[C@@H](CCCCN)C(=O)O)[C@@H](C)O [ATK9]
half-life [1]: 37.2 min

CC(C)(C)NC(=O)[C@@H]1CN(Cc2cccnc2)CCN1C[C@@H](O)C[C@@H](Cc1ccccc1)C(=O)N[C@H]1c2ccccc2C[C@H]1O [Indinavir]
Effect on aminopeptidase activities (aminopeptidase): no change | Effect on proteasomal caspase-like activity [3]: not affected | Killing of HIV-infected cells by A11-ATK9 CTL, reduced by (fold vs DMSO) [4]: 3 fold | Killing of HIV-infected cells by B57-KF11 CTL, reduced by (fold vs DMSO) [4]: 1.9 fold | Effect on proteasome tryptic activity [6]: not affected

CC(C)CN(C[C@@H](O)[C@H](Cc1ccccc1)NC(=O)O[C@H]1CO[C@H]2OCC[C@H]21)S(=O)(=O)c1ccc(N)cc1 [Darunavir]
Effect on chymotryptic activity of proteasome [5]: did not change | Effect on aminopeptidase activities (aminopeptidase): no change | Effect on proteasomal caspase-like activity [3]: not affected | Effect on proteasome tryptic activity [6]: not affected

ISPRTLNAW [ISW9]
half-life (in vitro): 14.8 min

CC(C)C[C@H](NC(=O)[C@@H](O)[C@H](N)Cc1ccccc1)C(=O)O [Bestatin]
Aminopeptidase activity reduced by (fold compared to the control) (aminopeptidase; 120 µM): 20 fold | Aminopeptidase activity, max slope of fluorescence emission (aminopeptidase; PBMC, 120 µM inhibitor, Leu-amc, control max slope 145.35): 7.25

CC(C)Nc1cccnc1N1CCN(C(=O)c2cc3cc(NS(C)(=O)=O)ccc3[nH]2)CC1 [Delavirdine]
Effect on the proteasomal and aminopeptidase activities [7]: did not have any significant effect

Nc1ccn([C@@H]2CS[C@H](CO)O2)c(=O)n1 [lamivudine, Lamivudine]
Effect on the proteasomal and aminopeptidase activities [7]: did not have any significant effect
